In publication PMC4363277 (Amino acids, 2015):

Tested on: B16/F1 melanoma cells
Assay: Cytotoxicity in B16/F1 melanoma cells
Type: cell-based, murine
Details: 0.1 µM, 3 h incubation at 37 °C, MTT 5 days post treatment
Procedure, shortened: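 B16/F1 cells at 150/well, overnight in CO2 incubator, washed with RPMI 1640, then exposed 3 h at 37 °C to 0.1 µM test compound in binding medium; controls kept in culture medium only. Washed, grown 5 days with medium changed every other day; MTT (0.5 mg/mL) 3 h at 37 °C, formazan dissolved in acidic isopropanol, A570 minus A630. Survival = treated/control absorbance × 100%.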

For “[Cys^3,4,10, D-Phe^7, Arg^11]α-MSH3–13 [(Arg^11)CCMSH]”, the “decrease of survival percentage versus untreated control cells” value was 15%.
